Test results from ChEMBL document CHEMBL1275565, “Minimal effects of ritonavir and efavirenz on the pharmacokinetics of raltegravir” (Antimicrob Agents Chemother, 2008).

Legend:
Assay type in all cases: ADME, organism-based
[1] = Trough plasma concentration at 12 hrs in HIV-negative human at 400 mg, po administered as single dose followed by 4 days wash out period followed by ritonavir dosing at 100 mg, po bid […] coadministered with compound at 400 mg, po on day 14; conditions: read-out: Cmin
Summary of the method: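 In healthy young males, ritonavir 100 mg twice daily for 14 days, with a single 400 mg oral raltegravir (double-blind vs placebo) given with the morning dose on day 14. All doses followed a moderate-fat meal. Cmax and Tmax by inspection at nominal times; C12h from the 12 h sample; AUC0–∞ by trapezoidal sum plus extrapolation.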

[2] = Trough plasma concentration at 12 hrs in HIV-negative human at 400 mg, po administered as single dose followed by 4 days wash out period followed by efavirenz dosing at 600 mg, po bid for 14 days coadministered with compound at 400 mg, po on day 12; conditions: in the assay text read “po qd for 14 days” for “po bid for 14 days”, read-out: Cmin
Summary of the method: (§1)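 Efavirenz 600 mg orally once daily at bedtime for 14 days, with a single 400 mg oral raltegravir (double-blind vs placebo) alongside on day 12. Healthy males, all doses taken fasted. Plasma sampled at 0–72 h postdose as in the ritonavir study, but at 36 h instead of 32 h, and quantified by HPLC-MS/MS. Cmax by inspection; C12h at nominal 12 h; AUC0–∞ by linear/log trapezoidal plus extrapolation.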

[3] = AUC (0 to infinity) in HIV-negative human at 400 mg, po administered as single dose followed by 4 days wash out period followed by […] coadministered with compound at 400 mg, po on day 14; set-up: dose 400 mg, time infinity, route oral; conditions: plasma
[4] = Trough plasma concentration at 12 hrs in HIV-negative human at 400 mg, po administered as single dose; conditions: read-out: Cmin
Summary of the method: (§2)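 Period 1 of two crossover studies in healthy male volunteers: single 400 mg oral raltegravir alone. Plasma sampled 0–72 h postdose and assayed by validated reverse-phase HPLC-MS/MS (LLOQ 2 ng/ml, linear to 1,000 ng/ml), converted to nM (MW 444.4). Cmax by inspection; C12h from the nominal 12 h sample; AUC0–∞ by linear/log trapezoidal plus extrapolation from the last concentration/β.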

[5] = Tmax in HIV-negative human at 400 mg, po administered as single dose followed by 4 days wash out period followed by […] coadministered with compound at 400 mg, po on day 14; conditions: in vivo
[6] = Cmax in HIV-negative human at 400 mg, po administered as single dose followed by 4 days wash out period followed by […] coadministered with compound at 400 mg, po on day 14; set-up: dose 400 mg, route oral; conditions: in vivo
[7] = Terminal half life in HIV-negative human at 400 mg, po administered as single dose followed by 4 days wash out period followed by efavirenz dosing at 600 mg, po bid for 14 days coadministered with compound at 400 mg, po on day 12; conditions: in vivo, in the assay text read “po qd for 14 days” for “po bid for 14 days”, read-out: beta t1/2 (converted)
Summary of the method: (§3)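 Healthy male volunteers; plasma raltegravir measured by validated reverse-phase HPLC-MS/MS (LLOQ 2 ng/ml, linear 2 to 1,000 ng/ml) and converted to nM. Each subject's profile was fit to a biexponential model (weighting 1/(predicted concentration)², Gauss-Newton minimization), with α-phase onset set by inspection. Phase t1/2 = ln(2)/α or β. Median differences were estimated by Hodges-Lehman with 90% CI.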

[8] = Cmax in HIV-negative human at 400 mg, po administered as single dose followed by 4 days wash out period followed by efavirenz dosing at 600 mg, po bid for 14 days coadministered with compound at 400 mg, po on day 12; set-up: dose 400 mg, route oral; conditions: in vivo, in the assay text read “po qd for 14 days” for “po bid for 14 days”; summary of the method: as §1
[9] = AUC (0 to infinity) in HIV-negative human at 400 mg, po administered as single dose followed by 4 days wash out period followed by efavirenz dosing at 600 mg, po bid for 14 days coadministered with compound at 400 mg, po on day 12; set-up: dose 400 mg, route oral, time infinity; conditions: plasma, in the assay text read “po qd for 14 days” for “po bid for 14 days”; summary of the method: as §1
[10] = Primary phase half life in HIV-negative human at 400 mg, po administered as single dose followed by 4 days wash out period followed by efavirenz dosing at 600 mg, po bid for 14 days coadministered with compound at 400 mg, po on day 12; conditions: in vivo, in the assay text read “po qd for 14 days” for “po bid for 14 days”, read-out: alphat1/2 (converted); summary of the method: as §3
[11] = Primary phase half life in HIV-negative human at 400 mg, po administered as single dose followed by 4 days wash out period followed by ritonavir dosing at 100 mg, po bid for 16 days coadministered with compound at 400 mg, po on day 14; conditions: in vivo, read-out: alphat1/2 (converted); summary of the method: as §3
[12] = Terminal half life in HIV-negative human at 400 mg, po administered as single dose; conditions: in vivo, read-out: beta t1/2 (converted); summary of the method: as §3
[13] = Primary phase half life in HIV-negative human at 400 mg, po administered as single dose; conditions: in vivo, read-out: alphat1/2 (converted); summary of the method: as §3
[14] = Terminal half life in HIV-negative human at 400 mg, po administered as single dose followed by 4 days wash out period followed by ritonavir dosing at 100 mg, po bid for 16 days coadministered with compound at 400 mg, po on day 14; conditions: in vivo, read-out: beta t1/2 (converted); summary of the method: as §3
[15] = AUC (0 to infinity) in HIV-negative human at 400 mg, po administered as single dose; set-up: dose 400 mg, time infinity, route oral; conditions: plasma; summary of the method: as §2
[16] = Cmax in HIV-negative human at 400 mg, po administered as single dose; set-up: dose 400 mg, route oral; conditions: in vivo; summary of the method: as §2

concentration at 12 h [1]: 0.0765 µM | concentration at 12 h [2]: 0.0625 µM | AUC(0-inf) [3]: 19.3 µM·h | concentration at 12 h [4]: 0.0771 µM | Tmax [5]: 2 h | Cmax [6]: 7.23 µM | half-life [7]: 9.1 h | Cmax [8]: 6.45 µM | AUC(0-inf) [9]: 18.1 µM·h | half-life [10]: 0.95 h | half-life [11]: 0.97 h | half-life [12]: 10.8 h | half-life [13]: 0.98 h | half-life [14]: 10 h | AUC(0-inf) [15]: 22.9 µM·h | Cmax [16]: 9.57 µM
SMILES: Cc1nnc(C(=O)NC(C)(C)c2nc(C(=O)NCc3ccc(F)cc3)c(O)c(=O)n2C)o1 [RALTEGRAVIR]
